The structures appear in SMILES notation. pIC50: −log10 of the molar value.

In one assay the test system is ACHN. In words: Antiproliferative activity against human ACHN cells by SRB method. Format: functional. The method in brief:
(§1)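 GI50 against human cancer cell lines is the mean of three independent experiments.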
In general terms: The SRB assay estimates cell density from bound dye.

Another assay deals with NCI-H23. Nature of the assay: Antiproliferative activity against human NCI-H23 cells by SRB method. The class given is functional. The gist of the method: as §1
The next assay has as its system MDA-MB-231. In words: Antiproliferative activity against human MDA-MB-231 cells by SRB method. The class given is functional. The gist of the method:
as §1

The nature of assay [1]: Antiproliferative activity against human HCT15 cells by SRB method. Format: functional. As to conditions: HCT-15. The method in brief: as §1
Assay [2] in a line: Antiproliferative activity against human NUGC3 cells by SRB method. The class given is functional. As to conditions: NUGC-3. The method in brief: as §1
The subject of a further assay is PC-3. Nature of the assay: Antiproliferative activity against human PC3 cells by SRB method. The class given is functional. The method in brief: as §1
Assay [3] concerns the target Nuclear factor NF-kappa-B complex (Homo sapiens, UniProt P19838+Q00653+Q04206). Nature of the assay: Inhibition of NF-kappaB in human THP1 cells incubated for 2 hrs prior to LPS challenge measured after 16 hrs by SEAP assay. Format: cell-based, THP-1. The gist of the method: (§2)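 Reporter cells: RAW 264.7 carrying stably integrated pNF-κB-SEAP-NPT, or THP-1 transfected with pNF-κB-SEAP. Cells were pretreated with compound for 2 h, then stimulated with LPS (1 µg/ml) for 16 h. Culture-medium aliquots were heated at 65 °C for 5 min and incubated with 4-methylumbelliferyl phosphate (500 µM) in the dark for 1 h. Fluorescence was read at ex 360/em 449 nm as RFU. IC50 is the mean of three experiments.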

A short description of assay [4]: Inhibition of NF-kappaB in mouse RAW264.7 cells incubated for 2 hrs prior to LPS challenge measured after 16 hrs by SEAP assay. Format: cell-based. The gist of the method: as §2

Nuclear factor NF-kappa-B complex, sequence (P19838 1-433 limits assumed): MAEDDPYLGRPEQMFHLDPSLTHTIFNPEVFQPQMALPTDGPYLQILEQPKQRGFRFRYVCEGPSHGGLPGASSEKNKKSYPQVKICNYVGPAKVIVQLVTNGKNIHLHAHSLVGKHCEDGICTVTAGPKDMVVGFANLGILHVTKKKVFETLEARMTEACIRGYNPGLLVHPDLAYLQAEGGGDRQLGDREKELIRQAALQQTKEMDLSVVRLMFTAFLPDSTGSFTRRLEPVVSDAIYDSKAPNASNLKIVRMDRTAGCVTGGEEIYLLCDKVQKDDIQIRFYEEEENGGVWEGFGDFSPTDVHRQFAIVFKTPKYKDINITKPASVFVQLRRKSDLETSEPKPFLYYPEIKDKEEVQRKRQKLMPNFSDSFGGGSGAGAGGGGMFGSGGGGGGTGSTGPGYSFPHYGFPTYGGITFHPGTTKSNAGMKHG
Nuclear factor NF-kappa-B complex, sequence (Q00653 1-454 limits assumed): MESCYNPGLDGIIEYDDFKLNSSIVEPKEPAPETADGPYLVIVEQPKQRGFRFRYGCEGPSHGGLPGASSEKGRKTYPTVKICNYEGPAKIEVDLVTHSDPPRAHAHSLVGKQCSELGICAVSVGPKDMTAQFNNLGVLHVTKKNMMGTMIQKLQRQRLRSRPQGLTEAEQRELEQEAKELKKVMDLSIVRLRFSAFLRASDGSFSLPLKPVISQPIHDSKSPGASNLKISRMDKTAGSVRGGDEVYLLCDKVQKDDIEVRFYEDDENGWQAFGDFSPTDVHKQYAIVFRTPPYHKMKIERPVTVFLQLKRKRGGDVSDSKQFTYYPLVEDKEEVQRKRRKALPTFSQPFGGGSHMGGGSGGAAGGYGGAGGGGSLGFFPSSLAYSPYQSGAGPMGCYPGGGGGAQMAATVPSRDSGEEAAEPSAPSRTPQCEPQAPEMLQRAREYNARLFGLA
Nuclear factor NF-kappa-B complex, sequence (Q04206 whole entry): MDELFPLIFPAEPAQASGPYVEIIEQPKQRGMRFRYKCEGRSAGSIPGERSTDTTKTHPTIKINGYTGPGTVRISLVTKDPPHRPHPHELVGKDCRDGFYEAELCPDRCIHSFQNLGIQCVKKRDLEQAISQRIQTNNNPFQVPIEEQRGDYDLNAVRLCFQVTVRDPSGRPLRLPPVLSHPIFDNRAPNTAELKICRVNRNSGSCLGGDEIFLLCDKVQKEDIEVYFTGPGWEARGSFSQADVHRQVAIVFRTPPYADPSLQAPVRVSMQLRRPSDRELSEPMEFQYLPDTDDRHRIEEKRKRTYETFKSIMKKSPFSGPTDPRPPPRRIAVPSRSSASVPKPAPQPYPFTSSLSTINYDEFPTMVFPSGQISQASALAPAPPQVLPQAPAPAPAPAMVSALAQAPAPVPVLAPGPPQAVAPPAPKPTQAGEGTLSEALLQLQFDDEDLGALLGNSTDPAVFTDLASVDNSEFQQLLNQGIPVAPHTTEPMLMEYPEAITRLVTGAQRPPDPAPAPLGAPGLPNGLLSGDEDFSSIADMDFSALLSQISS

As for `O=C(/C=C/c1ccc(O)cc1)c1c(O)cccc1OCCC1CCCC1`, the GI50 – broadly, the concentration that inhibits growth by half – in the assay on ACHN is 3.4 µM; in the assay with NCI-H23, 3.37 µM; in the assay with MDA-MB-231, 3.34 µM; in assay [1], 3.31 µM; in assay [2], 3.2 µM; in the assay on PC-3 it was 3.48 µM. For the same compound, the pIC50 (usually the negative decadic logarithm of the IC50, by convention in mol/L) in assay [3] is 4.74.
As to `CC(C)(C)CCOc1cccc(O)c1C(=O)/C=C/c1ccc(C(=O)O)cc1`, the concentration for 50% growth inhibition (GI50) in the assay on ACHN is 8.45 µM; with NCI-H23, 4.77 µM; in the assay on MDA-MB-231, 11.2 µM; in assay [1], 2.17 µM; in assay [2], 5.44 µM; in the assay with PC-3, 6.5 µM. The pIC50 in assay [3] is 5.55.
As for `CC(C)(C)CCOc1cccc(O)c1C(=O)/C=C/c1ccc(S(N)(=O)=O)cc1`, the GI50 with ACHN amounted to 3.3 µM; in the assay on NCI-H23, 2.95 µM; in the assay with MDA-MB-231, 2.11 µM; in assay [1], 2.93 µM; in assay [2], 1.17 µM; in the assay on PC-3, 3.25 µM. The pIC50 in assay [3] is 5.92.
Regarding `CC(C)COc1cccc(O)c1C(=O)/C=C/c1ccc(O)cc1`, the GI50 was 3.29 µM in the assay with ACHN; 3.22 µM in the assay on NCI-H23; 3.52 µM in the assay on MDA-MB-231; 2.6 µM in assay [1]; 2.98 µM in assay [2]; 2.97 µM in the assay with PC-3. The same compound showed a pIC50 in assay [3] of 5.10.
In assay [2], `COc1cccc2c1C(=O)c1c(O)c3c(c(O)c1C2=O)C[C@@](O)(C(=O)CO)C[C@@H]3O[C@H]1C[C@H](N)[C@H](O)[C@H](C)O1` [DOXORUBICIN] had a GI50 of 1 µM.
With `O=C(/C=C/c1ccc(O)cc1)c1c(O)cccc1OCC12CC3CC(CC(C3)C1)C2`, the GI50 (in the assay on ACHN; with NCI-H23; in the assay on MDA-MB-231; in assay [1]; in assay [2]; with PC-3) was above 30 µM throughout. For the same compound, the pIC50 in assay [3] was below 4.52.
As to `CC(C)CCOc1cccc(O)c1C(=O)/C=C/c1ccc(O)cc1`, the pIC50 in assay [4] was 5.00. The GI50 came out at 11.3 µM with ACHN; 12.1 µM in the assay on NCI-H23; 10.3 µM in the assay with MDA-MB-231; 10.6 µM in assay [1]; 12.4 µM in assay [2]; 11.5 µM in the assay on PC-3.
Turning to `O=C(/C=C/c1ccc(O)cc1)c1c(O)cccc1OCc1ccccc1`, the GI50 (in the assay with ACHN; with NCI-H23; in the assay on MDA-MB-231; in assay [1]; in assay [2]; in the assay with PC-3) was above 30 µM in each case.
`O=C(/C=C/c1ccc(O)cc1)c1c(O)cccc1OCC1CCCC1`: the GI50 was found to be 3.51 µM in the assay on ACHN; 3.16 µM with NCI-H23; 3.41 µM with MDA-MB-231; 3.41 µM in assay [1]; 2.14 µM in assay [2]; 3.04 µM with PC-3. In assay [3], the pIC50 was 4.89.
For `O=C(/C=C/c1ccc(O)cc1)c1c(O)cccc1OCCC1CCCCC1`, the GI50 (in the assay with ACHN; in the assay on NCI-H23; in the assay on MDA-MB-231; in assay [1]; in assay [2]; in the assay on PC-3) was above 30 µM each time. Besides, in assay [3], the pIC50 is below 4.52.
Consider `CCCCOc1cccc(O)c1C(=O)/C=C/c1ccc(O)cc1`, for which the GI50 (in the assay on ACHN; with NCI-H23; in the assay with MDA-MB-231; in assay [1]; in assay [2]; in the assay with PC-3) was above 30 µM in each case. This compound also gave a pIC50 in assay [3] below 4.52.
Turning to `CCC(CC)COc1cccc(O)c1C(=O)/C=C/c1ccc(O)cc1`, the GI50 was determined as 3.37 µM in the assay on ACHN; 3.21 µM with NCI-H23; 3.13 µM with MDA-MB-231; 3.42 µM in assay [1]; 1.96 µM in assay [2]; 3.39 µM in the assay with PC-3. In assay [3], this compound showed a pIC50 of 4.92.
With `COc1cccc(OCCC(C)(C)C)c1C(=O)/C=C/c1ccc(O)cc1`, the GI50 (in the assay on ACHN; with NCI-H23; in the assay on MDA-MB-231; in assay [1]; in assay [2]; in the assay with PC-3) was above 30 µM each time. The compound further showed a pIC50 in assay [3] below 4.52.
For `CC(C)=CCOc1cccc(O)c1C(=O)/C=C/c1ccc(O)cc1`, the GI50 (in the assay on ACHN; in the assay with NCI-H23; in the assay on MDA-MB-231; in assay [1]; in assay [2]; in the assay with PC-3) was above 30 µM throughout. Also, the pIC50 in assay [3] is below 4.52.
Take `O=C(/C=C/c1ccc(O)cc1)c1c(O)cccc1OCC1CCCCC1`: the GI50 (with ACHN; with NCI-H23; with MDA-MB-231; in assay [1]; in assay [2]; in the assay on PC-3) was above 30 µM each time.
As for `CC(C)(C)CCOc1cccc(O)c1C(=O)/C=C/c1ccc(O)cc1`, the GI50 with ACHN was found to be 3.14 µM; with NCI-H23, 3.13 µM; in the assay on MDA-MB-231 it was 2.38 µM; in assay [1], 3.43 µM; in assay [2], 3.3 µM; in the assay on PC-3 it was 3.22 µM. Also, in assay [3], the pIC50 is 5.52.
On to `CCCCCCOc1cccc(O)c1C(=O)/C=C/c1ccc(O)cc1`, for which the GI50 (with ACHN; with NCI-H23; in the assay on MDA-MB-231; in assay [1]; in assay [2]; in the assay with PC-3) was above 30 µM in each case.
Take `CC(C)(C)CCOc1cccc(O)c1C(=O)CCc1ccc(O)cc1`: the 50% growth inhibitory concentration (GI50) (in the assay on ACHN; in the assay on NCI-H23; in the assay with MDA-MB-231; in assay [1]; in assay [2]; in the assay on PC-3) was above 30 µM each time. Moreover, the pIC50 in assay [3] is below 4.52.
Consider `CC(C)CCCOc1cccc(O)c1C(=O)/C=C/c1ccc(O)cc1`, for which the GI50 in the assay with ACHN was determined as 3.63 µM; in the assay on NCI-H23, 11.3 µM; with MDA-MB-231 it was 3.48 µM; in assay [1], 11.6 µM; in assay [2], 3.52 µM; with PC-3 it was 3.6 µM. In addition, the pIC50 in assay [3] was 4.96.

Source of the values: ChEMBL document CHEMBL3286164, “Anti-proliferative effect of chalcone derivatives through inactivation of NF-κB in human cancer cells” (Bioorg Med Chem, 2014).
